The data set is described as follows: Toxicity liver stage against HepG2, at 10uM. On the set-up: test concentration 10 uM, cell line HepG2-A16-CD81EGFP. It counts as cell-based. The following applies: human, HepG2-A16-CD81EGFP cells; read-out: INHIBITION
The essentials:
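Uninfected HepG2-A16-CD81EGFP cells, 3 × 10^3 per well, 1536-well, plated on prespotted compound at 10 μM final, parasite-free screening media added to match infected plates; puromycin 10 μM positive, DMSO 0.5% negative; run in parallel with 48 h PbLuc assay at 37 °C, 5% CO2; viability by CellTiter-Glo luminescence, normalized to controls.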

From ChEMBL document CHEMBL4513216, “Probing the Open Global Health Chemical Diversity Library for Multistage-Active Starting Points for Next-Generation Antimalarials” (ACS Infect Dis, 2020) come the findings set out here.

The structures appear in SMILES notation.

As for `Cc1ccnc(NS(=O)(=O)c2cc(C(N)=O)n(C)c2)c1`, the cytotoxicity at 10 µM is 0.814%.
With `O=C1CC2(CCNCC2)C(=O)N1c1cccc(F)c1`, the cytotoxicity at 10 µM stood at 1.7%.
Take `Cc1cc2c(=O)n3c(nc2s1)CCN(C(=O)c1scnc1C)CC3`: the cytotoxicity at 10 µM was -0.774%.
Regarding `CCN(CC)CCCNCC1CCOC(C)(C)C1` (configuration not stated), the cytotoxicity at 10 µM is -6.01%.
As to `CN(CCCc1nccn1C)C(=O)C1CCN(C(=O)C2CC2)CC1`, the cytotoxicity at 10 µM is -4.49%.
For the compound `CC(C)(C)OC(=O)N1CCC[C@H](NCC2CCOCC2)C1`, the cytotoxicity at 10 µM is -0.678%.
Take `O=C(c1cc2c(s1)CCC2)N1CCCC1c1noc(C2CC2)n1` (configuration not stated): the cytotoxicity at 10 µM was -8.18%.
For `Cc1cccc(CN2CC[C@H]3CO[C@H](CNC(=O)N(C)C)[C@H]3C2)c1`, the cytotoxicity at 10 µM was found to be 1.47%.
Regarding `CCc1noc(CN(Cc2ccc3c(c2)OCO3)C2CCCC2)n1`, the cytotoxicity at 10 µM was -0.315%.
For the compound `CCC(Nc1ccc(CCN2CCOCC2)cc1)C(N)=O` (configuration not stated), the cytotoxicity at 10 µM was determined as 4.42%.
With `CC(C(=O)N1CCCN(c2ncccc2C#N)CC1)n1cncn1` (configuration not stated), the cytotoxicity at 10 µM was -6.54%.
Turning to `CCc1c(C)nc2ccccc2c1N1CCC(NC(C)=O)CC1`, the cytotoxicity at 10 µM stood at 11.2%.
The result for `CC(=O)N1CCCC1c1cccc(NCc2ccccc2F)n1` (configuration not stated) reads -13.8%.
For `Cn1cc(C2CCCN2Cc2csc(Cc3ccccc3)n2)cn1` (configuration not stated), the cytotoxicity at 10 µM was -1.19%.
Consider `O=c1c2cnc(N3CCCCC3)nc2ccn1Cc1ccco1`, for which the cytotoxicity at 10 µM was -9.69%.
In the case of `COc1c(C)cnc(CNC(=O)c2cc(C)nc3onc(C)c23)c1C`, the cytotoxicity at 10 µM is -0.947%.
In the case of `O=C(NC1CC1)c1cc(NC(=O)N2CCOCC2)ccc1Cl`, the cytotoxicity at 10 µM was -4.15%.
On to `O=C(CCc1cc2n(n1)CCN(Cc1ncc[nH]1)C2)N1CCCC1`, for which the cytotoxicity at 10 µM is -5.77%.
In the case of `COc1ccc(CN2CCCC2)cc1Oc1ccc(NC(C)=O)cc1`, the cytotoxicity at 10 µM was -1.1%.
The result for `Cc1ccc(C(C(=O)N2CCC(Cc3noc(C)n3)CC2)N(C)C)cc1` (configuration not stated) reads -5.37%.
In the case of `CNS(=O)(=O)c1ccccc1N1CCN(C(C)C(=O)OC)CC1` (configuration not stated), the cytotoxicity at 10 µM is 0.375%.
Take `O=C(C(CNCc1ccncc1)c1ccccc1)N1CCOCC1` (configuration not stated): the cytotoxicity at 10 µM was -19%.
The result for `COc1c(C2CCCN2Cc2nnc(C3CC3)o2)c(C)nn1C` (configuration not stated) reads -9.29%.
With `CN(Cc1cccnc1)CC1CC12CCCC2` (configuration not stated), the cytotoxicity at 10 µM was -0.243%.
As to `Cc1ccc2c(c1)CCC2NCc1c(C)nn(C)c1N1CCOCC1` (configuration not stated), the cytotoxicity at 10 µM is -8.03%.
For `O=C(NCC1CCCO1)c1cc(Sc2ncccn2)ccn1` (configuration not stated), the cytotoxicity at 10 µM is -17.2%.
As to `O=C(c1cscn1)N1C[C@@H](Oc2cccnc2)[C@H]2OCCC[C@H]21`, the cytotoxicity at 10 µM was 7.77%.
Turning to `CN(Cc1csc(-c2cccs2)n1)C(=O)CCn1ccc(=O)[nH]c1=O`, the cytotoxicity at 10 µM was 4.71%.
Take `CCc1noc(C)c1C(=O)N1CCCCC1Cn1cc(C)cn1` (configuration not stated): the cytotoxicity at 10 µM turned out to be 10.8%.
In the case of `CC(=O)N1C[C@H](c2cc(O)nc(C)n2)[C@@H](c2ccccc2F)C1`, the cytotoxicity at 10 µM worked out at 1.65%.
Regarding `NC(=O)c1ccc(-n2ccnc2C2CC2)cc1N1CCCC1`, the cytotoxicity at 10 µM was -3.82%.
`Cc1c(Br)cccc1CSc1nnc(CO)n1C`: the cytotoxicity at 10 µM is -40.5%.
The result for `CC1CCCN(C(=O)c2cccc(CS(C)(=O)=O)c2)C1` (configuration not stated) reads -1.42%.
For the compound `NC(=O)N1CCCC(C(=O)NCCc2nc(Cc3ccccc3)no2)C1` (configuration not stated), the cytotoxicity at 10 µM stood at 8.5%.
In the case of `Cc1cc(CN(C)C(=O)c2ccc(Cl)c(S(C)(=O)=O)c2)no1`, the cytotoxicity at 10 µM is -2.77%.
In the case of `O=C(Cc1c(F)cccc1Cl)Nc1cc(N2CCCC2)ncn1`, the cytotoxicity at 10 µM was -2.85%.
With `COc1ccc(C2CCCCCN2S(C)(=O)=O)cc1` (configuration not stated), the cytotoxicity at 10 µM worked out at 3.86%.
With `Cc1ccc(NC2CCN(C(=O)c3nccc4ccccc34)CC2)nn1`, the cytotoxicity at 10 µM was -13.5%.
Regarding `COc1ccc(C(=O)C2CCCN(c3cc(OC)ncn3)C2)c(C)c1` (configuration not stated), the cytotoxicity at 10 µM worked out at 48%.
`Cc1cccc(=O)n1CCC(=O)N1CC[C@@](O)(C2CCC2)[C@H](C)C1`: the cytotoxicity at 10 µM was found to be 5.8%.
For `Cc1nc(C(NC(=O)CC(F)(F)F)c2ccc(Cl)cc2)no1` (configuration not stated), the cytotoxicity at 10 µM came to 9.83%.
Regarding `Cc1ccc(CN2CC[C@@H]3[C@@H](CO[C@H]3CN3CCN(C)CC3)C2)cc1`, the cytotoxicity at 10 µM is -2.74%.
Take `O=C(c1cccnc1)N1CCn2nnc(COc3ccccn3)c2C1`: the cytotoxicity at 10 µM was -76.2%.
On to `O=C(NCC1CCS(=O)(=O)C1)N1CCN(c2cnccn2)CC1` (configuration not stated), for which the cytotoxicity at 10 µM was -7.21%.
As for `CN1CCC(CNC(=O)c2cccc(C(F)(F)F)c2)c2ccccc21` (configuration not stated), the cytotoxicity at 10 µM was determined as 17.4%.
As for `Cn1cc(C(=O)NCc2ccc(N3CCNC(=O)C3)c(F)c2)cn1`, the cytotoxicity at 10 µM was -2.97%.
As to `CN(C)c1cccc(C(=O)NCC2(O)CCOCC2)c1`, the cytotoxicity at 10 µM turned out to be 10.3%.
For the compound `CC(C)c1cc(NC(=O)CNC2CCc3nc(C(C)C)nn3C2)on1` (configuration not stated), the cytotoxicity at 10 µM worked out at 0.246%.
In the case of `CCCC(Nc1nc(COCC)nc2c1CCNCC2)c1nccn1C` (configuration not stated), the cytotoxicity at 10 µM is -10.3%.
For the compound `O=C(c1ccc2c(c1)COC2)N1CCCC(n2cncn2)C1` (configuration not stated), the cytotoxicity at 10 µM is -20.6%.
For `Cn1nnnc1SCC1COc2ccccc2O1` (configuration not stated), the cytotoxicity at 10 µM is -1.94%.
As for `CC(C)N(CC(N)=O)C(=O)c1cnc(-c2ccc3c(c2)OCO3)s1`, the cytotoxicity at 10 µM was -5.92%.
The result for `CCNC(=O)NC(=O)CN1CCC(c2cccc(F)c2)C1` (configuration not stated) reads -9.45%; that for `O=C(c1n[nH]c2c1CCN(Cc1nccs1)C2)N1CCOCC1`, -144%; that for `CCOCCc1nc(Cc2ccccc2)n[nH]1`, 7.9%.
The result for `CNC(=O)c1ccc(CN2CCN(C3=NCC(C)(C)S3)CC2)cc1` reads 14.3%; that for `CSCC[C@H](NC(C)=O)c1nc(CC(C)C)n[nH]1`, 6.05%; that for `Cc1ccc(CN2CC3(CCNCC3)CCC2=O)c(F)c1F`, 4.95%.
On to `COc1ccc(NC(=O)c2ccco2)c(N2CCN(C(C)=O)CC2)n1`, for which the cytotoxicity at 10 µM is -10.2%.
Consider `COCCC(=O)N1CCCC2(CCCN2Cc2ccccc2F)C1` (configuration not stated), for which the cytotoxicity at 10 µM was 8.01%.
On to `Cc1noc(C)c1CN1CC2(CCN(C(=O)c3ccoc3C)C2)CC1=O` (configuration not stated), for which the cytotoxicity at 10 µM was 7.78%.
Regarding `O=C(c1ccc[nH]1)N1CCO[C@]2(CCC[C@@H]2COc2cccnc2)C1`, the cytotoxicity at 10 µM amounted to 9.46%.
For the compound `COc1ccc(CNC(Cc2ccsc2)c2ccc(C)cn2)cc1OC` (configuration not stated), the cytotoxicity at 10 µM is -4.88%.
As to `NC(=O)C1CCN(c2nccc(-c3c[nH]nc3C3CCCCC3)n2)CC1`, the cytotoxicity at 10 µM is -10.6%.
`CC(C)(C)c1ncc(C(=O)NCCNC(=O)c2ccccc2)s1`: the cytotoxicity at 10 µM is -8.08%.
`Cc1nc(CN(C)Cc2nc(-c3ccncc3)no2)co1`: the cytotoxicity at 10 µM was -0.187%.
In the case of `Cn1cc(CCNC(=O)CCc2ccc3c(c2)OCO3)cn1`, the cytotoxicity at 10 µM was -7.15%.
With `O=C(C1CC(F)(F)C1)N1C[C@@H]2CN(CC3CC3)CCO[C@@H]2C1`, the cytotoxicity at 10 µM is -0.336%.
Regarding `CCCC12CN3CC(CCC)(CN(C1)C3c1[nH]c(=O)[nH]c(=O)c1C)C2=O` (configuration not stated), the cytotoxicity at 10 µM was 4.17%.
As for `CCn1nc(C)c(NC(=O)CN(C)C(C)c2ccon2)c1C` (configuration not stated), the cytotoxicity at 10 µM was -147%.
As to `Cc1ccc2c(c1)SCC(=O)N2Cc1noc(C2CC2)n1`, the cytotoxicity at 10 µM stood at 7.4%.
With `O=C(COc1ccc(Cl)cc1)NCc1nncn1C1CC1`, the cytotoxicity at 10 µM came to 7.67%.
As to `CN(C)CCCn1ccnc1C1CCN(C(=O)Cc2cccnc2)CC1`, the cytotoxicity at 10 µM stood at 4.77%.
Take `Cc1cccnc1N1CCN(C(=O)CCc2cn3ccccc3n2)CC1`: the cytotoxicity at 10 µM was -6.21%.
Regarding `Cc1cc(F)ccc1N1CCCC(NC(=O)CCc2ccncc2)C1` (configuration not stated), the cytotoxicity at 10 µM worked out at 8.72%.
Take `NC(=O)c1ccc(NC(=O)Cn2cc(I)cn2)cc1`: the cytotoxicity at 10 µM worked out at 8.49%.
For `O=C(Cn1cc(C(=O)O)ccc1=O)Nc1ccc(Cl)cc1F`, the cytotoxicity at 10 µM was -6.94%.
As to `CN(Cc1ccc2c(c1)OCO2)C(=O)C1CC(c2cccc(F)c2)=NO1` (configuration not stated), the cytotoxicity at 10 µM is 10.7%.
For the compound `O=C(c1cccc2[nH]ccc12)N1CCC2(CCOC2)C1` (configuration not stated), the cytotoxicity at 10 µM is -151%.
Turning to `CS(=O)(=O)CC(=O)N1C[C@@H]2CN(Cc3ccoc3)CCO[C@@H]2C1`, the cytotoxicity at 10 µM is -69.2%.
On to `O=C(NCC(=O)N1CCc2ccccc2C1)c1cnccn1`, for which the cytotoxicity at 10 µM is -4.81%.
Take `CC(C)N1CC(NC(=O)c2ccc(Cl)s2)CC1=O` (configuration not stated): the cytotoxicity at 10 µM was -8.51%.
On to `CN(Cc1cc2n(n1)CCNC2)Cc1n[nH]c2c1CCC2`, for which the cytotoxicity at 10 µM amounted to 5.04%.
Turning to `COc1ccc(C(=O)N2CC(=O)N(Cc3cccs3)CC(O)C2)cc1` (configuration not stated), the cytotoxicity at 10 µM is 4.43%.
As for `CN(Cc1cccc(F)c1)C(=O)CN1CCOC(Cn2cccn2)C1` (configuration not stated), the cytotoxicity at 10 µM was -8.21%.
Regarding `COCC(=O)NCc1cccc(Br)c1`, the cytotoxicity at 10 µM was -4.2%.
On to `CC(Cn1cccn1)NC(=O)CCC(=O)c1cccs1` (configuration not stated), for which the cytotoxicity at 10 µM was -2.39%.
The result for `COc1ccc(CNC(=O)NC(C)Cn2cccn2)cc1O` (configuration not stated) reads -3.1%; that for `c1ccc(COCC2CNCc3nccn3C2)nc1` (configuration not stated), 14.4%; that for `CO[C@H]1CCN(C2CCOCC2)C[C@@H]1Cc1ccccc1`, 3.11%.
The result for `NS(=O)(=O)CC1CCN(c2ncccc2C(F)(F)F)CC1` reads -3.16%; that for `Cc1ccccc1OCCC(=O)NC(C)c1nnc2n1CCCCC2` (configuration not stated), -12.3%.
The result for `O=C(CC1CC1)N[C@@H]1CN(C(=O)c2ccsc2)C[C@@H]2CCCO[C@@H]21` reads -109%; that for `Cc1cc(NC(=O)c2ccc(N3CCOCC3)c(C)c2)[nH]n1`, -35.1%.
With `COc1ccc(-c2cc3nn(CC(=O)NC(C)C)c(=O)n3c(C)n2)cc1`, the cytotoxicity at 10 µM is 1.81%.
On to `COCCC1(CNC(=O)Nc2ccc(-n3nccn3)cc2)CCC1`, for which the cytotoxicity at 10 µM was -2.99%.
The result for `CCc1nc(CN2CCCN(C(=O)COC(C)C)CC2)cs1` reads -15%.
